Measured values reported in ChEMBL document CHEMBL1150387, “Development and experimental validation of a docking strategy for the generation of kinase-targeted libraries” (J Med Chem, 2008).

Legend:
[1] = target: Protein-tyrosine kinase 6 (Homo sapiens) (UniProt Q13882); assay: Inhibition of Brk at 10 uM by HTRF assay relative to control
Summary of the method: (§1)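 HTRF kinase assay, one panel of kinases. Inhibitor stock 50 µM in 100% DMSO; tested at 10 µM. ATP and substrate at final levels near Km. Final buffer: 50 mM Hepes/NaOH pH 7.4, 40 µM Na3VO4, 0.005% Tween-20, 1 mM DTT, MnCl2 or MgCl2 at kinase-dependent levels. Started by adding ATP/substrate. Reaction run at room temperature, time varied by kinase. Detection mix in 50 mM Hepes pH 7.4, 0.1% BSA, 150 mM KF, incubated ≥1 h at room temperature. Activity expressed as % of uninhibited control; n=2.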

[2] = target: Protein kinase C gamma type (Homo sapiens) (UniProt P05129); assay: Inhibition of PKCgamma at 10 uM by HTRF assay relative to control; summary of the method: as §1
[3] = target: Platelet-derived growth factor receptor beta (Homo sapiens) (UniProt P09619); assay: Inhibition of PDGFRbeta at 10 uM by HTRF assay relative to control; summary of the method: as §1
[4] = target: T1, Ephrin type-B receptor 4 (Homo sapiens) (UniProt P54760); assay: Inhibition of EphB4 at 10 uM by HTRF assay relative to control; summary of the method: as §1
T1 sequence (whole entry): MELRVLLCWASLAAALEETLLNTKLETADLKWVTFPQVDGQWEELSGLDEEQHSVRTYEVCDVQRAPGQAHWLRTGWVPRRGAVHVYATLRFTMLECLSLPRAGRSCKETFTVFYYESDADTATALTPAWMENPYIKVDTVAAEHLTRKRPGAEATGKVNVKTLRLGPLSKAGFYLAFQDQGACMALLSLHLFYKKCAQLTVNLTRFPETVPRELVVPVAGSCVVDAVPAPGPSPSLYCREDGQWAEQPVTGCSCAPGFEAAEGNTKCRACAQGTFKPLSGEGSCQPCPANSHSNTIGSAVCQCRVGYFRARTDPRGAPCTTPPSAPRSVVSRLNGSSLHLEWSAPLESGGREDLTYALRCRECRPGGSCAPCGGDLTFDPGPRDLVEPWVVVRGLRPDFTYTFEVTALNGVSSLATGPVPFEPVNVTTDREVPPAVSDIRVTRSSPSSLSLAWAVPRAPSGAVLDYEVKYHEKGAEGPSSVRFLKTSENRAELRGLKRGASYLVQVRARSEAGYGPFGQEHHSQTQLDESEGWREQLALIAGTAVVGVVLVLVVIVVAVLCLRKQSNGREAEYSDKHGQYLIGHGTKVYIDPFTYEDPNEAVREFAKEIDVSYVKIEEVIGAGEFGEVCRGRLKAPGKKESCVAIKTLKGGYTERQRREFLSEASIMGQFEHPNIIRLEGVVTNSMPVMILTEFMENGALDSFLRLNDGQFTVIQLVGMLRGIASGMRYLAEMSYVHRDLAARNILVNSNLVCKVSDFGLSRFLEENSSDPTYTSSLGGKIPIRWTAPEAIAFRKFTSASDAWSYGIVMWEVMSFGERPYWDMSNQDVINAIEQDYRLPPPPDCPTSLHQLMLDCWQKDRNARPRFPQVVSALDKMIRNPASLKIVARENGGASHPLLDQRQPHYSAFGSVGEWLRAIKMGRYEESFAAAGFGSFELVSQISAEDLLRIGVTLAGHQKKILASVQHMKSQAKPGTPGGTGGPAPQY

[5] = target: Fibroblast growth factor receptor 1 (Homo sapiens) (UniProt P11362); assay: Inhibition of FGFR1 at 10 uM by HTRF assay relative to control; summary of the method: as §1
[6] = Inhibition of IRK at 10 uM by HTRF assay relative to control; summary of the method: as §1
[7] = target: Mitogen-activated protein kinase 1 (Homo sapiens) (UniProt P28482); assay: Inhibition of ERK2 at 10 uM by HTRF assay relative to control; summary of the method: as §1
[8] = target: Receptor-type tyrosine-protein kinase FLT3 (Homo sapiens) (UniProt P36888); assay: Inhibition of FLT3 at 10 uM by HTRF assay relative to control; summary of the method: as §1
[9] = target: Ribosomal protein S6 kinase alpha-3 (Homo sapiens) (UniProt P51812); assay: Inhibition of RSK2 at 10 uM by HTRF assay relative to control; summary of the method: as §1
[10] = target: Protein kinase C alpha type (Homo sapiens) (UniProt P17252); assay: Inhibition of PKCalpha at 10 uM by HTRF assay relative to control; summary of the method: as §1
[11] = Inhibition of PKA at 10 uM by HTRF assay relative to control; summary of the method: as §1
[12] = target: Calcium/calmodulin-dependent protein kinase type II subunit alpha (Homo sapiens) (UniProt Q9UQM7); assay: Inhibition of CaMK2alpha at 10 uM by HTRF assay relative to control; summary of the method: as §1
[13] = target: Ribosomal protein S6 kinase beta-1 (Homo sapiens) (UniProt P23443); assay: Inhibition of p70S6K at 10 uM by HTRF assay relative to control; summary of the method: as §1
[14] = target: Tyrosine-protein kinase Lck (Homo sapiens) (UniProt P06239); assay: Inhibition of Lck at 10 uM by HTRF assay relative to control; summary of the method: as §1
[15] = target: 3-phosphoinositide-dependent protein kinase 1 (Homo sapiens) (UniProt O15530); assay: Inhibition of PDK1 at 10 uM by HTRF assay relative to control
[16] = target: T2, Inhibitor of nuclear factor kappa-B kinase subunit beta (Homo sapiens) (UniProt O14920); assay: Inhibition of IKK-beta at 10 uM by HTRF assay relative to control; summary of the method: as §1
T2 sequence (whole entry): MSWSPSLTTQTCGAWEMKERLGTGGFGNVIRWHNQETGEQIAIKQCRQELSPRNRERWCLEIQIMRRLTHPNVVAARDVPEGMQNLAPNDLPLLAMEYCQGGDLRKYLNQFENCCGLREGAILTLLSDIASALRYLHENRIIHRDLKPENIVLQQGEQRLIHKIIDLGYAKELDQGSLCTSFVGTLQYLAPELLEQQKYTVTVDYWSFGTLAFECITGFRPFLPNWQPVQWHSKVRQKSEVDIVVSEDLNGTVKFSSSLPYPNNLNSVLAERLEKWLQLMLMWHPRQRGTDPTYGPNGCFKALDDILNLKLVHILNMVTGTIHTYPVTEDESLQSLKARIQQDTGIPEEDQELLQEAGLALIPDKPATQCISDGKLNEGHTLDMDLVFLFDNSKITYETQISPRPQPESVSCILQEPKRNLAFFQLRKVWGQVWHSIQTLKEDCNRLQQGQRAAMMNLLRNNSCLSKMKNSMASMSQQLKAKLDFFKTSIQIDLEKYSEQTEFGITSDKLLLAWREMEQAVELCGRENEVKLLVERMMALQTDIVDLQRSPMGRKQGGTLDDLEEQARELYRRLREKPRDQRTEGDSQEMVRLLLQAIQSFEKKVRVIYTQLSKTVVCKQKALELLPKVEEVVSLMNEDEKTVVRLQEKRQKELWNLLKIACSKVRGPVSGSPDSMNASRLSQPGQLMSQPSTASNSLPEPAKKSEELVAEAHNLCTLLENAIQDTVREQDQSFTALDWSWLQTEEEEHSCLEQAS

Sequence of Fibroblast growth factor receptor 1 (Homo sapiens) (P11362 22-822 limits assumed): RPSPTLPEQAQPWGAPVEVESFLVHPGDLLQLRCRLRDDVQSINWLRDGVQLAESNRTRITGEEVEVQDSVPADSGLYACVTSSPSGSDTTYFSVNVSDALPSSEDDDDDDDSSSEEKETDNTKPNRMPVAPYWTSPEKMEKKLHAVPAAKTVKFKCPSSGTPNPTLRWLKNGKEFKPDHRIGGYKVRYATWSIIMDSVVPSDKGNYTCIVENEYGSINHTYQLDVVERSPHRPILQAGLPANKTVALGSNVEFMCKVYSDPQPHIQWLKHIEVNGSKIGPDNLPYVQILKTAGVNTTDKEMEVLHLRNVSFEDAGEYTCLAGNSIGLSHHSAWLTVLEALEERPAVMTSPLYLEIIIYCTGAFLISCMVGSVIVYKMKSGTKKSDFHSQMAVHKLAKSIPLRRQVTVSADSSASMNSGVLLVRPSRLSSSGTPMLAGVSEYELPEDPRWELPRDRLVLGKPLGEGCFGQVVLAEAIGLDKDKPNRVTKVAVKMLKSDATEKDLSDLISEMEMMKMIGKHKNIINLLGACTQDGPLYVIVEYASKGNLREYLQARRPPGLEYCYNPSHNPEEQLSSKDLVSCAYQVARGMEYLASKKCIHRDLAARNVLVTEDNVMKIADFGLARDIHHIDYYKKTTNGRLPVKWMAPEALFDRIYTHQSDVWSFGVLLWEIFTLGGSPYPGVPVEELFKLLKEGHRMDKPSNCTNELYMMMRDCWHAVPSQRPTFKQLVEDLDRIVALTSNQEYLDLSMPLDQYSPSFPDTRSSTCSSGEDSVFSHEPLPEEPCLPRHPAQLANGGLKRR
Sequence of Receptor-type tyrosine-protein kinase FLT3 (Homo sapiens) (P36888 whole entry): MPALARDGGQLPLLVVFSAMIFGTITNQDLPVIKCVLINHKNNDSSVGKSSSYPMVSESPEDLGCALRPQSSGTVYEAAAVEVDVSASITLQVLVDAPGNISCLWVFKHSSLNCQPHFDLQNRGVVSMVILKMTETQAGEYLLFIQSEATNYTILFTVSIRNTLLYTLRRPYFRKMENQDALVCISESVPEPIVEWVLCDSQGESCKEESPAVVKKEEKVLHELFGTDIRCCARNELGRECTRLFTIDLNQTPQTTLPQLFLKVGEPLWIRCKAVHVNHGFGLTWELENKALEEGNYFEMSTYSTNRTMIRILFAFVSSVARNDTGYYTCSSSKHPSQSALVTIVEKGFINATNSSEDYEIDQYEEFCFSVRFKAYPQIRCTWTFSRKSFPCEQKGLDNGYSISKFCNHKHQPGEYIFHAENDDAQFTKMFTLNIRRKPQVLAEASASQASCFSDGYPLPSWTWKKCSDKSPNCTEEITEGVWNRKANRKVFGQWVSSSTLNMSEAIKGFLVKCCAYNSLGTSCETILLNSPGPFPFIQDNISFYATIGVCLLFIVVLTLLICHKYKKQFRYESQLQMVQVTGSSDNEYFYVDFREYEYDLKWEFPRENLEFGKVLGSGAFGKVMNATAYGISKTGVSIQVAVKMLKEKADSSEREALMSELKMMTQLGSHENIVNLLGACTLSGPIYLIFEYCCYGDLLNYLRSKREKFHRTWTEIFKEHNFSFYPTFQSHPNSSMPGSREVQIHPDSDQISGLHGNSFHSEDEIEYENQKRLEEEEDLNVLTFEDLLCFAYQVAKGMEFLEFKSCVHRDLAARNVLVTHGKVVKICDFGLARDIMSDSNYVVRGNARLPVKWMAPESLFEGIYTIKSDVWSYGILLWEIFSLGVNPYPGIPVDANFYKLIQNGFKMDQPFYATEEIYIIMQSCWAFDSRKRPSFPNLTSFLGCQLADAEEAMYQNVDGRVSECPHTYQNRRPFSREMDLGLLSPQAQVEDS
Sequence of Tyrosine-protein kinase Lck (Homo sapiens) (P06239 2-509 limits assumed): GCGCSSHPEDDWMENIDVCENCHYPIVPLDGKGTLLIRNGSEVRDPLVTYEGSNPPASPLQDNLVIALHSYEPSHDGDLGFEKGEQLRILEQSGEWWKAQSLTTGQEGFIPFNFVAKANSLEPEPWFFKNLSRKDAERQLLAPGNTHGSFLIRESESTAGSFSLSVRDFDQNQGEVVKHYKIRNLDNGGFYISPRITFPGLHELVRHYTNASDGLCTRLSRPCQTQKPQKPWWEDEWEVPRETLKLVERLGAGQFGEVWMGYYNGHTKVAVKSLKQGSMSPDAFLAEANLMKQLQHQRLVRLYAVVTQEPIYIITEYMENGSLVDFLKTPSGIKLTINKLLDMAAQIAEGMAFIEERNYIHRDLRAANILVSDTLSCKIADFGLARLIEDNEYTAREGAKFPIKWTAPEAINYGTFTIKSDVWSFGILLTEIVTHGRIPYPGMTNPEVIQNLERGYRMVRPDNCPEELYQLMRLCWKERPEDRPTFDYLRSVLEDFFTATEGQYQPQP
Sequence of Ribosomal protein S6 kinase beta-1 (Homo sapiens) (P23443 whole entry, looked up): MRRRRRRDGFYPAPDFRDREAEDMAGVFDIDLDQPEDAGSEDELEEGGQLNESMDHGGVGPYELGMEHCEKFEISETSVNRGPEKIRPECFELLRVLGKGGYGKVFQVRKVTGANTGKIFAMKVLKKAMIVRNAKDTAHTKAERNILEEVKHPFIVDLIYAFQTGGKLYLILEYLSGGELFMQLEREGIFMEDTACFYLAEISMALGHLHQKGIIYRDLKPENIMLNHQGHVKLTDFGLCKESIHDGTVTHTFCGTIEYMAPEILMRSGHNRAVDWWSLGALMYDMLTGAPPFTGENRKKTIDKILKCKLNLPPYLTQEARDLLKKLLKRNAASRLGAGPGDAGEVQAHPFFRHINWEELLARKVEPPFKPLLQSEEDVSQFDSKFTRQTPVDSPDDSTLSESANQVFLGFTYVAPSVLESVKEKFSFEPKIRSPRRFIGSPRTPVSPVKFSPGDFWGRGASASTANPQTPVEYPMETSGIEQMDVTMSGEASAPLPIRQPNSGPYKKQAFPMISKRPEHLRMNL
Sequence of Protein-tyrosine kinase 6 (Homo sapiens) (Q13882 whole entry, looked up): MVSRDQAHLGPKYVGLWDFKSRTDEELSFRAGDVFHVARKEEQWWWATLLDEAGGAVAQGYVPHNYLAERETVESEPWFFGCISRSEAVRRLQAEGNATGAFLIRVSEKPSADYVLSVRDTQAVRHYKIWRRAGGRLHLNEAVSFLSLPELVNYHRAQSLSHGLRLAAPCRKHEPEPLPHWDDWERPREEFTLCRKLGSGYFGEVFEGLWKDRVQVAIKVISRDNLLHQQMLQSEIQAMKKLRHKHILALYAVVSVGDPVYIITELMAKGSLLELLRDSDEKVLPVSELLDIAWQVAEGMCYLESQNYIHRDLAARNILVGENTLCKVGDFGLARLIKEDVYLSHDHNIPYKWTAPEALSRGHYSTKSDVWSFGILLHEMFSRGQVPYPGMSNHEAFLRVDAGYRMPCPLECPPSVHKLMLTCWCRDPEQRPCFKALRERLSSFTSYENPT
Sequence of Mitogen-activated protein kinase 1 (Homo sapiens) (P28482 whole entry): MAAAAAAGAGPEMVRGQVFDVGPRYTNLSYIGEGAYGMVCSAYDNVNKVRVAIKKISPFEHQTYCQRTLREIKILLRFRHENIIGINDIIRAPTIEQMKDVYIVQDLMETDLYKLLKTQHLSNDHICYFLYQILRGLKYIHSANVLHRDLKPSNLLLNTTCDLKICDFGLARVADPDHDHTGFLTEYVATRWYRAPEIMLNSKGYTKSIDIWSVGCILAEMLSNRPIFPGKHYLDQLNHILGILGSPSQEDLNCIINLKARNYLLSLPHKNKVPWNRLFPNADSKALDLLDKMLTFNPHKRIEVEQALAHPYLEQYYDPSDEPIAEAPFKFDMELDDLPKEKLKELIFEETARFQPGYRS

Row | SMILES | inhibition [1] | inhibition [2] | inhibition [3] | inhibition [4] | inhibition [5] | inhibition [6] | inhibition [7] | inhibition [8] | inhibition [9] | inhibition [10] | inhibition [11] | inhibition [12] | inhibition [13] | inhibition [14] | inhibition [15] | inhibition [16]
1 | COc1ccc(-c2noc(CN3CCN(c4cc(Nc5cccc(O)c5)ncn4)CC3)n2)cc1 | 5% | 5% | 6% | 0% | 0% | 0% | 1% | 0% | 0% | 0% | 0% | 0% | 12% | 0% | 4% | 2%
2 | Cc1ccc(CN2CCN(c3nccc(C(C#N)c4ccccn4)n3)CC2)cc1 (centres undefined) | 0% | 4% | 14% | 0% | 5% | 0% | 0% | 0% | 0% | 0% | 0% | 0% | 11% | 0% | 1% | 7%
3 | COC[C@@H]1CCCN1C(=O)[C@@H]1CCCN1c1nccc(Nc2ccccc2)n1 | 5% | 0% | 8% | 0% | 0% | 0% | 0% | 0% | 0% | 0% | 0% | 0% | 8% | 0% | 1% | 6%
4 | COc1ccc(NC(=O)Cc2ccc(Nc3cc(N(C)c4cccc(C)c4)ncn3)cc2)cn1 | 4% | 5% | 22% | 0% | 16% | 0% | 4% | 11% | 0% | 0% | 0% | 0% | 6% | 0% | 1% | 0%
5 | CN(CCCn1ccnc1)C(=O)[C@@H]1CCCN1c1nccc(Nc2ccccc2)n1 | 4% | 0% | 11% | 0% | 0% | 0% | 0% | 0% | 0% | 0% | 0% | 0% | 6% | 0% | 1% | 3%
6 | Cc1cccc(Oc2ccnc(N3CCC[C@H]3C(=O)NCc3cccnc3)n2)c1 | 0% | 6% | 11% | 0% | 0% | 0% | 0% | 0% | 0% | 0% | 0% | 0% | 16% | 0% | 0% | 0%
7 | Cc1cccc(Nc2cc(Nc3cccc(C(=O)N(CC(C)O)CC(C)O)c3)ncn2)c1 (centres undefined) | 23% | 1% | 32% | 0% | 59% | 0% | 0% | 27% | 0% | 1% | 0% | 0% | 14% | 26% | 2% | 7%
8 | CC(=O)N1CCN(C(=O)c2cccc(Nc3cc(N(C)c4cccc(C)c4)ncn3)c2)CC1 | 1% | 5% | 42% | 0% | 21% | 0% | 0% | 29% | 14% | 6% | 0% | 0% | 4% | 27% | 0% | 1%
9 | COC[C@@H]1CCCN1C(=O)[C@@H]1CCCN1c1cc(Nc2cccc(OC)c2)nc(N)n1 | 17% | 0% | 4% | 0% | 0% | 0% | 0% | 0% | 5% | 5% | 0% | 0% | 9% | 0% | 0% | 9%
10 | O=C(COc1ccccc1)N1CCN(c2nccc(Nc3ccc4ncsc4c3)n2)CC1 | 54% | 14% | 30% | 0% | 16% | 0% | 0% | 0% | 0% | 0% | 2% | 0% | 15% | 22% | 0% | 10%
11 | Cc1cccc(Nc2nccc3c2CN(C(=O)c2cc(C)n(C)c2C)CC3)c1 | 13% | 4% | 5% | 0% | 0% | 0% | 6% | 0% | 0% | 1% | 0% | 0% | 6% | 0% | 0% | 0%
12 | O=C(NCc1cccnc1)c1cccc(-c2ccc(Nc3ccc4ncsc4c3)nn2)c1 | 48% | 28% | 85% | 0% | 49% | 73% | 40% | 98% | 62% | 0% | 16% | 0% | 79% | 42% | 4% | 52%
13 | CN(C)CC(C)(C)CNC(=O)C1CCN(c2cc(N3CCOCC3)nc(N)n2)CC1 | 3% | 3% | 6% | 0% | 21% | 0% | 0% | 0% | 0% | 0% | 0% | 0% | 6% | 0% | 0% | 6%
14 | O=C(NCCc1ccc(O)cc1)c1cccc(Nc2nccc(Nc3ccc4ncsc4c3)n2)c1 | 18% | 16% | 89% | 0% | 52% | 1% | 0% | 98% | 3% | 0% | 0% | 0% | 0% | 1% | 0% | 11%
15 | O=C(C1CCN(c2nccc(Nc3ccccc3)n2)CC1)N1CC[C@@H](O)C1 | 4% | 5% | 6% | 0% | 4% | 0% | 0% | 0% | 0% | 0% | 0% | 0% | 10% | 0% | 2% | –
